Source: PubChem
KDM4C inh: inhibitors of GASC-1 (KDM4C) histone demethylase, primary screen, biochemical, single concentration HTS | Lysine-specific demethylase 4C (Homo sapiens), Q9H3R0 | GST-KDM4C 2-372, H3K9me3 peptide, LANCE TR-FRET | inhibition, % at 12.5 µM | 0.15% of 96,000 active | AID 720574, 2013;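 active = mean replicate inhibition above about 25%, with at least 55% of replicates also reaching it, limit read from the data, passing the limit was not always enough; inconclusive = only one of those two conditions met; inactive = neither condition met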
Target sequence (Q9H3R0 2-372 limits assumed): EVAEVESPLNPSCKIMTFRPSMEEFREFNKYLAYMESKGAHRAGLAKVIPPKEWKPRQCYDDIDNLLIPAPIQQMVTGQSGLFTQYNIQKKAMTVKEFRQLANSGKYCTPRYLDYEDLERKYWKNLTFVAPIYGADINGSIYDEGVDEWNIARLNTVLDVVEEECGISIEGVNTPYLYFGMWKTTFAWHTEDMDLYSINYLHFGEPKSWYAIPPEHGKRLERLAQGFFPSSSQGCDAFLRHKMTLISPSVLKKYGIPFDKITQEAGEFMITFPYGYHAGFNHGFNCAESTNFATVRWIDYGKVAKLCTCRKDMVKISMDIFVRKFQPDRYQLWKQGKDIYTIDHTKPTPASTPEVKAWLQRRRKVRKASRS
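reagent = H3K9me3 peptide substrate, Fe(II), 2-oxoglutarate | system = GST-tagged GASC-1 (JMJD2C) catalytic fragment, aa 2-372 | amount = enzyme final amount 10 nM | read-out = Fall in 671/618 emission ratio as inhibition | medium = HEPES buffer, pH 7.5, plus ascorbate | schedule = 30 min reaction, 60 min detection, RT | measured by = LANCE TR-FRET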
T cruzi growth-1: T. cruzi intracellular proliferation inhibitors, primary screen, cell-based, beta-gal Tulahuen parasites, NIH3T3 host, luminescence; T. cruzi beta-gal in NIH3T3, GalScreen luminescence, 90 h; inhibition, % at 8.34 µM; 5.9% of 77,000 active; AID 624255, 2012;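 active = mean inhibition above about 93%, with at least 55% of replicates each passing it, limit read from the data, passing the limit was not always enough; inconclusive = only one of those two conditions holds; inactive = neither condition holds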
IDH1 mut inh: inhibitors of IDH1 R132H reductase, primary screen, biochemical, plate reader, single point. AID 624101, 2012. inhibition, % at 10 µM. diaphorase/resazurin fluorescence, 60 min. Isocitrate dehydrogenase [NADP] cytoplasmic (Homo sapiens), O75874. 0.18% of 70,000 active; in the data active = inhibition above about 34%; inconclusive = no clear call, values can overlap the other calls; inactive = below about 11%
T cruzi growth-2: T. cruzi intracellular proliferation inhibitors, confirmation, cell-based, NIH3T3 host, beta-gal parasite, luminescence, cherry-pick; shares compounds with T cruzi growth-1; T. cruzi beta-gal in NIH3T3, GalScreen luminescence, 90 h; inhibition, % at 8.35 µM; 72% of 5,600 active; AID 651739, 2012;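 active = mean replicate inhibition above about 95% and at least 55% of replicates individually reaching it, limit read from the data; inconclusive = only one of the two criteria is met; inactive = neither criterion is met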
T cruzi growth-3: inhibitors of intracellular T. cruzi replication, confirmation, NIH3T3 host cells, beta-gal parasites, cherry-pick, set 2; T. cruzi beta-gal in NIH3T3, GalScreen luminescence, 90 h; 21% of 5,600 active; inhibition, % at 2.09 µM; shares compounds with T cruzi growth-1; AID 651740, 2012;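 active = mean inhibition above about 95%, with at least 55% of replicates also reaching it, limit read from the data; inconclusive = meets just one of the two conditions; inactive = meets neither condition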
3T3 cytotox: cytotoxicity in mouse NIH/3T3 fibroblasts, confirmation, cytotoxicity control for T. cruzi proliferation inhibitor project, cell-based, cherry-pick, single point; shares compounds with T cruzi growth-1; NIH/3T3 viability, CellTiter-Glo ATP luminescence, 90 h; cytotoxicity (signal decrease), % at 8.35 µM; 14% of 5,600 active;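 active = mean signal decrease across replicates above about 35% based on untreated-well scatter, with enough replicates individually passing, limit read from the data; inconclusive = no rule stated though some were filed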
NIH3T3 tox 2: NIH/3T3 fibroblast cytotoxicity, confirmation, cytotoxicity control, cell-based, cherry-pick, single point, set 2. shares compounds with T cruzi growth-1. NIH/3T3 viability, CellTiter-Glo ATP luminescence, 90 h. inhibition, % at 24.9 µM. 56% of 5,600 active. AID 651744, 2012;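 active = mean loss of cell viability signal at or above a set limit, and enough replicates individually reaching it; inconclusive = meets only the mean limit or only the replicate share; inactive = meets neither condition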
Large screens that a line does not name were inactive (follow-up assays come after a bar, where shown). Shown is part of a subset that was picked to be rich in hits.

N#C[C@@H]1[C@@H](c2ccc(C#CC3CC3)cc2)[C@H](CO)N1S(=O)(=O)c1ccccc1	T cruzi growth-1 96 (no result: IDH1 mut inh) | T cruzi growth-2 inconclusive | T cruzi growth-3 102 | 3T3 cytotox inactive | NIH3T3 tox 2 inconclusive
C[C@H](CO)N1C[C@H](C)[C@H](CN(C)C(=O)Nc2ccccc2F)Oc2cc(-c3cccc(C#N)c3)ccc2S1(=O)=O	none (no result: IDH1 mut inh)
C[C@@H]1CN([C@H](C)CO)C(=O)c2cc(N(C)C)ccc2O[C@@H](C)CCCCO[C@H]1CN(C)Cc1ccc(C(F)(F)F)cc1	T cruzi growth-1 120 (no result: IDH1 mut inh) | T cruzi growth-2 99 | T cruzi growth-3 113 | 3T3 cytotox inactive | NIH3T3 tox 2 106
Cc1cc(C)cc(-c2nc3cc(NC(=O)COc4ccccc4[N+](=O)[O-])ccc3o2)c1	none (no result: KDM4C inh, T cruzi growth-1)
N#Cc1ccc(-c2ccc([C@@H]3[C@@H](CO)N4CCCCN(S(=O)(=O)c5ccccc5)C[C@H]34)cc2)cc1	none (no result: IDH1 mut inh)
O=C(Nc1cccc(F)c1)N1CCCCN2[C@H](CO)[C@H](c3ccc(-c4ccccc4F)cc3)[C@H]2C1	T cruzi growth-1 101 (no result: IDH1 mut inh) | T cruzi growth-2 104 | T cruzi growth-3 112 | 3T3 cytotox 117 | NIH3T3 tox 2 104
O=C(CSc1nnc(-c2cccs2)n1-c1ccccc1)Nc1ccccc1Cl	none (no result: KDM4C inh, T cruzi growth-1)
C[C@H]1CN([C@@H](C)CO)C(=O)c2cc(-c3ccncc3)cnc2O[C@@H]1CN(C)Cc1ccc(Oc2ccccc2)cc1	T cruzi growth-1 98 | T cruzi growth-2 105 | T cruzi growth-3 inactive | 3T3 cytotox inactive | NIH3T3 tox 2 104
O=C(C[C@@H]1C[C@H]2c3cc(NC(=O)c4ccc5c(c4)OCO5)ccc3O[C@H]2[C@H](CO)O1)NCc1ccc(Oc2ccccc2)cc1	T cruzi growth-1 113 | T cruzi growth-2 103 | T cruzi growth-3 inactive | 3T3 cytotox 69 | NIH3T3 tox 2 51
COc1ccc(S(=O)(=O)N2CC[C@@H]3[C@@H](CO)Nc4ccc(-c5ccc(C#N)cc5)cc4[C@@H]32)cc1	none (no result: IDH1 mut inh)
O=S(=O)(c1ccccc1)N1CCCCN2[C@H](CO)[C@H](c3ccc(C#Cc4ccccc4)cc3)[C@H]2C1	none (no result: IDH1 mut inh)
COc1ccc(OC)c(C2C(C(=O)c3ccco3)C(=O)C(=O)N2CCN2CCOCC2)c1 (stereo unspecified)	none (no result: KDM4C inh, T cruzi growth-1)
COC(=O)c1ccc(Cl)c(NC(=O)CN(c2ccc(I)cc2)S(C)(=O)=O)c1	none (no result: KDM4C inh, T cruzi growth-1)
Cc1ccc(S(=O)(=O)N(C)C[C@@H]2OCCCC[C@H](C)Oc3ccc(NC(=O)Nc4ccc5c(c4)OCO5)cc3C(=O)N([C@H](C)CO)C[C@@H]2C)cc1	T cruzi growth-1 119 | T cruzi growth-2 111 | T cruzi growth-3 105 | 3T3 cytotox inactive | NIH3T3 tox 2 inactive
COc1ccc(NC(=O)Cn2cnc3sc(-c4ccccc4)cc3c2=O)cc1	none (no result: KDM4C inh, T cruzi growth-1)
COc1ccc(NC(=O)Nc2ccc3c(c2)[C@@H]2C[C@H](CC(=O)NCCc4ccccc4)O[C@H](CO)[C@@H]2O3)cc1	T cruzi growth-1 159 | T cruzi growth-2 105 | T cruzi growth-3 101 | 3T3 cytotox inactive | NIH3T3 tox 2 inactive
